Test results reported in ChEMBL document CHEMBL1122109, “Monophenolic octahydrobenzo[f]quinolines: central dopamine- and serotonin-receptor stimulating activity” (1982).
The source made the active and inactive calls. The rule behind the calls is not given here.

Tests used:
[1] = organism: Rattus norvegicus; assay: Percent reduction of hemispheres in cortex was measured in the brain of reserpinized rats; I is Inactive, no significant effect at doses approximately 40 times the ED50 for Dopa accumulation; type: functional, organism-based
[2] = organism: Rattus norvegicus; assay: ED50 value was measured as dose required to produce a half-maximal reduction of Serotonin (5-HTP) accumulation in limbic area of reserpinized rat brain; I is Inactive, no significant effect at doses approximately 40 times the ED50 for Dopa accumulation; type: functional, organism-based
[3] = organism: Rattus norvegicus; assay: ED50 value was measured as dose required to produce a half-maximal reduction of Serotonin (5-HTP) accumulation in striatum of reserpinized rat brain; I is Inactive, no significant effect at doses approximately 40 times the ED50 for Dopa accumulation; type: functional, organism-based
[4] = organism: Rattus norvegicus; assay: ED50 value was measured as dose required to produce a half-maximal reduction of Dopa accumulation in the striatum of reserpinized rat brain.; type: functional
[5] = organism: Rattus norvegicus; assay: ED50 value was measured as dose required to produce a half-maximal reduction of Dopa accumulation in limbic area of reserpinized rat brain.; type: functional
[6] = organism: Rattus norvegicus; assay: Percent reduction of hemispheres in cortex was measured in the brain of reserpinized rats.*: No significant effect at doses approximately 40 times the ED50; I is Inactive, no significant effect at doses approximately 40 times the ED50 for Dopa ac cumulation; type: functional, organism-based
[7] = organism: Rattus norvegicus; assay: Motor activity was measured in the reserpinized rats as counts/60 min.; type: functional
Method in brief: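 Male Sprague-Dawley rats (200-300 g) received reserpine 10 mg/kg ip 6 h before testing and DL-α-methyl-p-tyrosine methyl ester HCl 250 mg/kg ip 1 h before. Test drug was given sc in the neck: trans derivatives at 1 mg/kg (3100 nmol/kg), cis at 10 mg/kg (31000 nmol/kg), n = 4. Rats were placed singly in motility meters immediately and activity recorded for 60 min; means ± SEM.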

[8] = organism: Rattus norvegicus; assay: Percent reduction of hemispheres in cortex was measured in the brain of reserpinized rats; I is Inactive, no significant effect at doses approximately 10 times the ED50 for Dopa accumulation; type: functional, organism-based
[9] = system: Rattus norvegicus; assay: ED50 value was measured as dose required to produce a half-maximal reduction of Serotonin (5-HTP) accumulation in striatum of reserpinized rat brain; I is Inactive at 2800 nmol/kg; type: functional, organism-based
[10] = organism: Rattus norvegicus; assay: ED50 value was measured as dose required to produce a half-maximal reduction of Serotonin (5-HTP) accumulation in limbic area of reserpinized rat brain; I is Inactive, no significant effect at doses approximately 10 times the ED50 for Dopa accumulation; type: functional, organism-based
[11] = system: Rattus norvegicus; assay: ED50 value was measured as dose required to produce a half-maximal reduction of Dopa accumulation in limbic area of reserpinized rat brain; I is Inactive at 2800 nmol/kg; type: functional, organism-based
[12] = system: Rattus norvegicus; assay: ED50 value was measured as dose required to produce a half-maximal reduction of Serotonin (5-HTP) accumulation in limbic area of reserpinized rat brain; I is Inactive at 2800 nmol/kg; type: functional, organism-based
[13] = system: Rattus norvegicus; assay: ED50 value was measured as dose required to produce a half-maximal reduction of Dopa accumulation in the striatum of reserpinized rat brain; I is Inactive at 2800 nmol/kg; type: functional, organism-based
[14] = system: Rattus norvegicus; assay: Percent reduction of hemispheres in cortex was measured in the brain of reserpinized rats; I is Inactive at 2800 nmol/kg; type: functional, organism-based
[15] = organism: Rattus norvegicus; assay: ED50 value was measured as dose required to produce a half-maximal reduction of Serotonin (5-HTP) accumulation in striatum of reserpinized rat brain; I is Inactive, no significant effect at doses approximately 10 times the ED50 for Dopa accumulation; type: functional, organism-based
[16] = system: Rattus norvegicus; assay: ED50 value was measured as dose required to produce a half-maximal reduction of Serotonin (5-HTP) accumulation in striatum of reserpinized rat brain; I is Inactive at 45000 nmol/kg; type: functional, organism-based
[17] = system: Rattus norvegicus; assay: ED50 value was measured as dose required to produce a half-maximal reduction of Serotonin (5-HTP) accumulation in limbic area of reserpinized rat brain; I is Inactive at 45000 nmol/kg; type: functional, organism-based
[18] = system: Rattus norvegicus; assay: ED50 value was measured as dose required to produce a half-maximal reduction of Dopa accumulation in the striatum of reserpinized rat brain; Maximal reduction of Dopa could not be obtained. 60% reduction from control level at 12500 nmol/Kg; type: functional, organism-based
[19] = system: Rattus norvegicus; assay: Percent reduction of hemispheres in cortex was measured in the brain of reserpinized rats.*: No significant effect at doses approximately 40 times the ED50; IA is Inactive at 45000 nmol/kg; type: functional, organism-based
[20] = system: Rattus norvegicus; assay: ED50 value was measured as dose required to produce a half-maximal reduction of Dopa accumulation in limbic area of reserpinized rat brain; Maximal reduction of Dopa could not be obtained. 40% reduction from control level at 12500 nmol/Kg; type: functional, organism-based
[21] = Rattus norvegicus, Striatum, read-out: ED50
[22] = Rattus norvegicus, Brain, read-out: ED50

Structure (SMILES)	Hemispheres reduction [1]	ED50 [2]	ED50 [3]	ED50 [4, 21]	ED50 [5, 22]	Motor activity [7]	other results
CCCN1CCCC(c2cccc(O)c2)C1 (stereo not drawn)	inactive	inactive	inactive	3.6 µmol/kg	3.6 µmol/kg	–	–
CCCN(CCC)C1CCc2ccc(O)cc2C1 (stereo not drawn)	inactive	inactive	inactive	0.03 µmol/kg	0.027 µmol/kg	–	–
CCCN(CCC)[C@@H]1CCc2ccc(O)cc2C1	–	–	–	0.17 µmol/kg	0.18 µmol/kg	–	–
CCCCN1CCCC2c3cccc(O)c3CCC21 (stereo not drawn)	–	inactive	inactive	0.07 µmol/kg	0.08 µmol/kg	418	Hemispheres reduction [6]: inactive
CCCN1CCCC2c3ccc(O)cc3CCC21 (stereo not drawn)	–	–	–	0.53 µmol/kg	0.54 µmol/kg	179	Hemispheres reduction [8]: inactive; ED50 [9]: inactive; ED50 [10]: inactive; ED50 [11]: inactive; ED50 [12]: inactive; ED50 [13]: inactive; Hemispheres reduction [14]: inactive; ED50 [15]: inactive
CCCN1CCCC2c3cccc(O)c3CCC21 (stereo in doubt; 6) [listing 1 of 2 here]	–	–	–	–	–	17	–
CCCN1CCCC2c3cccc(O)c3CCC21 (stereo in doubt; 6) [listing 2 of 2 here]	–	–	–	–	–	–	ED50 [16]: inactive; ED50 [17]: inactive; ED50 [18]: Weak activity; Hemispheres reduction [19]: inactive; ED50 [20]: Weak activity
CCCN1CCCC2c3cccc(O)c3CCC21 (stereo in doubt; 7) [listing 1 of 2 here]	–	–	–	0.13 µmol/kg	0.13 µmol/kg	327	–
CCCN1CCCC2c3cccc(O)c3CCC21 (stereo in doubt; 7) [listing 2 of 2 here]	inactive	inactive	inactive	–	–	–	–
CCCN1CCCC2c3cc(O)ccc3CCC21 (stereo in doubt; 8)	–	–	–	–	–	–	ED50 [4]: 3400 nM/kg; ED50 [5]: 2000 nM/kg
